Among the data in ChEMBL document CHEMBL4732199, “Potent and orally bioavailable CDK8 inhibitors: Design, synthesis, structure-activity relationship analysis and biological evaluation” (Eur J Med Chem, 2021) are Ki and GI50 values, retold here.

A word on the Ki: it is the equilibrium dissociation constant of an inhibitor or competing ligand from its target. In general, GI50 refers to the concentration that inhibits growth by half.

One assay deals with CDK8/Cyclin C (Homo sapiens, UniProt P49336). Briefly: Inhibition of CDK8/cyclin C (unknown origin) using RBER-IRStide as substrate incubated for 60 mins in presence of [gamma33P]ATP by scintillation counting method. The assay is classed as protein-complex assay.
For a further assay, the system named is MV4-11. The assay is described as follows: Growth inhibition of human MV4-11 cells after 72 hrs by resazurin staining based assay. The assay is classed as functional. Summed up:
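MV4-11 leukaemia cells grown in medium with 10% FBS at 37 °C, 5% CO2. Growth was read by a 72-h resazurin viability assay. GI50 was obtained by nonlinear regression and reported as mean ± standard deviation of at least two replicates.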
Background: Resazurin is reduced to fluorescent resorufin, in cell work by metabolically active cells.

Sequence of CDK8/Cyclin C (P49336 whole entry): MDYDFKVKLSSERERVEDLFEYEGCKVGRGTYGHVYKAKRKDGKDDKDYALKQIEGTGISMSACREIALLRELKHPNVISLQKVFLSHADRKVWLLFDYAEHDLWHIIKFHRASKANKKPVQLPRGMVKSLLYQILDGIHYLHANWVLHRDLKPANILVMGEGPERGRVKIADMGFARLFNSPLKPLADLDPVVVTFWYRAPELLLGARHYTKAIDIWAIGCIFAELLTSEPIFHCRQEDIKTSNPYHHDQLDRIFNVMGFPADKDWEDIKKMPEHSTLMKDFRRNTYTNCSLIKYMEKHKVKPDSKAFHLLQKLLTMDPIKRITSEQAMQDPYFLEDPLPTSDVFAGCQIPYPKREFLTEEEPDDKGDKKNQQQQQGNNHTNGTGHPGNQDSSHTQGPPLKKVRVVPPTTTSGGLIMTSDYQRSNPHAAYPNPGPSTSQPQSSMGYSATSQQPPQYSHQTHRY
Sequence of CDK8/Cyclin C (P24863 whole entry, further chain): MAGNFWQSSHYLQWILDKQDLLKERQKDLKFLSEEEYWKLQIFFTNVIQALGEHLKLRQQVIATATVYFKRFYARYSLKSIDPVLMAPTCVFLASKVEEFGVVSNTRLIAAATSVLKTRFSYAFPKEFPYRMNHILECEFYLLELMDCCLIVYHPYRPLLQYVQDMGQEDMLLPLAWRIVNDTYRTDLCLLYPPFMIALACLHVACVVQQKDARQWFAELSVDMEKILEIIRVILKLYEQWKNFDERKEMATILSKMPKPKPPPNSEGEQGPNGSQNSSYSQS

`O=C1NCCC12CCN(c1c(Cl)cncc1-c1cccc3ncccc13)CC2`: the Ki at CDK8/Cyclin C stood at 22 nM. This compound also returned a GI50 in the assay with MV4-11 of 3650 nM.

Regarding `O=C1NCCC12CCN(c1c(Cl)cncc1-c1c[nH]c3ncccc13)CC2`, on CDK8/Cyclin C, the Ki amounted to 50 nM. In the assay with MV4-11, it took 7820 nM to inhibit growth by half (GI50).

For `O=C1NCCC12CCN(c1c(Cl)cncc1-c1cccc3c1sc1ccccc13)CC2`, on CDK8/Cyclin C, the Ki was 24 nM. The compound further returned a GI50 in the assay with MV4-11 of 6350 nM.

With `O=C1NCCC12CCN(c1c(Cl)cncc1-c1cn(S(=O)(=O)c3ccccc3)c3ccccc13)CC2`, the Ki on CDK8/Cyclin C was 645 nM. The same compound came in with a GI50 in the assay on MV4-11 of 28400 nM.

`O=C1NCCC12CCN(c1c(Cl)cncc1-c1cccc3cccnc13)CC2`: the Ki on CDK8/Cyclin C turned out to be 114 nM. Besides, the GI50 in the assay with MV4-11 is 9150 nM.

With `Cn1c(-c2cncc(Cl)c2N2CCC3(CCNC3=O)CC2)cc2ccccc21`, the Ki at CDK8/Cyclin C turned out to be 79 nM. Further, in the assay on MV4-11, the GI50 was 10100 nM.

On to `O=C1NCCC12CCN(c1c(Cl)cncc1-c1cccc3c1oc1ccccc13)CC2`, for which the Ki at CDK8/Cyclin C was found to be 16 nM. This compound also registered a GI50 with MV4-11 of 6680 nM.

As to `O=C1NCCC12CCN(c1c(Cl)cncc1-c1c[nH]c3ccccc13)CC2`, on CDK8/Cyclin C, the Ki turned out to be 56 nM. In the assay on MV4-11, this compound displayed a GI50 of 8770 nM.

As for `O=C1NCCC12CCN(c1c(Cl)cncc1-c1cccc3ccncc13)CC2`, the Ki at CDK8/Cyclin C worked out at 3140 nM. Besides, growth with MV4-11 was halved (GI50) at 64200 nM.

With `Cc1ccc(-c2cncc(Cl)c2N2CCC3(CCNC3=O)CC2)c2ccccc12`, at CDK8/Cyclin C, the Ki came out at 22 nM. Moreover, growth with MV4-11 was halved (GI50) at 710 nM.

With `COc1ccc(-c2cncc(Cl)c2N2CCC3(CCNC3=O)CC2)c2ccccc12`, the Ki at CDK8/Cyclin C is 26 nM. For the same compound, in the assay on MV4-11, the GI50 is 33200 nM.

In the case of `Cn1cc(-c2ccc(-c3cncc(Cl)c3-n3ccc(C(=O)O)c3)cc2)cn1`, the Ki at CDK8/Cyclin C came out at 4190 nM. Further, in the assay with MV4-11, the GI50 was determined as 87100 nM.

On to `Cn1cc(-c2ccc(-c3cncc(Cl)c3-n3ccc(C(N)=O)c3)cc2)cn1`, for which, on CDK8/Cyclin C, the Ki came out at 1090 nM. In the assay on MV4-11, this compound yielded a GI50 of 9580 nM.

Turning to `Cn1cc2c(-c3cncc(Cl)c3N3CCC4(CCNC4=O)CC3)cccc2n1`, at CDK8/Cyclin C, the Ki is 52 nM. This compound came in with a GI50 in the assay with MV4-11 of 5260 nM.

With `CNC(=O)c1ccn(-c2c(Cl)cncc2-c2ccc(-c3cnn(C)c3)cc2)c1`, the Ki on CDK8/Cyclin C amounted to 2030 nM. Besides, in the assay on MV4-11, it took 35000 nM to inhibit growth by half (GI50).

`O=C1NCCC12CCN(c1c(Cl)cncc1-c1cncc3ccccc13)CC2`: the Ki at CDK8/Cyclin C came to 66 nM. In the assay with MV4-11, this compound showed a GI50 of 7550 nM.

Turning to `Cn1ncc2c(-c3cncc(Cl)c3N3CCC4(CCNC4=O)CC3)cccc21`, at CDK8/Cyclin C, the Ki was determined as 458 nM. The compound further returned a GI50 in the assay with MV4-11 of 27700 nM.

As for `O=C1NCCC12CCN(c1c(Cl)cncc1-c1csc3ccccc13)CC2`, the Ki at CDK8/Cyclin C amounted to 21 nM. Besides, halving of growth in the assay with MV4-11 (GI50) required 350 nM.

On to `CC(C)(C)OC(=O)N1CCC(n2cc(-c3cncc(Cl)c3N3CCC4(CCNC4=O)CC3)cn2)CC1`, for which the Ki on CDK8/Cyclin C worked out at 700 nM. Besides, the GI50 in the assay with MV4-11 was 12200 nM.

As for `O=C1NCCC12CCN(c1c(Cl)cncc1-c1cn(Cc3ccccc3)c3ncccc13)CC2`, the Ki on CDK8/Cyclin C was 58 nM. Growth in the assay with MV4-11 was halved (GI50) at 30600 nM.

Regarding `O=C1NCCC12CCN(c1c(Cl)cncc1-c1ccnc3ccccc13)CC2`, the Ki at CDK8/Cyclin C turned out to be 138 nM. The GI50 with MV4-11 amounted to 53500 nM.

As for `O=C1NCCC12CCN(c1c(Cl)cncc1-c1cc3ccccc3[nH]1)CC2`, at CDK8/Cyclin C, the Ki was determined as 156 nM. The compound further came in with a GI50 with MV4-11 of 6840 nM.

As for `O=C1NCCC12CCN(c1c(Cl)cncc1-c1cnn(Cc3ccccc3)c1)CC2`, the Ki on CDK8/Cyclin C amounted to 346 nM. In addition, in the assay with MV4-11, the GI50 was found to be 5340 nM.

With `O=C1NCCC12CCN(c1c(Cl)cncc1-c1cn(S(=O)(=O)c3ccccc3)c3ncccc13)CC2`, at CDK8/Cyclin C, the Ki stood at 1300 nM. In the assay with MV4-11, the GI50 was 40200 nM.

With `O=C1NCCC12CCN(c1c(Cl)cncc1-c1cccc3[nH]ccc13)CC2`, the Ki on CDK8/Cyclin C is 19 nM. Further, in the assay with MV4-11, growth was halved (GI50) at 1910 nM.

Consider `O=C1NCCC12CCN(c1c(Cl)cncc1-c1cccc3cnccc13)CC2`, for which the Ki on CDK8/Cyclin C was 52 nM. In the assay with MV4-11, this compound yielded a GI50 of 62300 nM.

On to `O=C1NCCC12CCN(c1c(Cl)cncc1-c1coc3ccccc13)CC2`, for which the Ki on CDK8/Cyclin C was 48 nM. The GI50 with MV4-11 is 29200 nM.

As to `O=C1NCCC12CCN(c1c(Cl)cncc1-c1cccc3ccccc13)CC2`, the Ki on CDK8/Cyclin C was found to be 16 nM. In addition, the GI50 in the assay with MV4-11 is 820 nM.

For `Cn1ncc2cc(Nc3cncc(Cl)c3N3CCC4(CCNC4=O)CC3)ccc21`, at CDK8/Cyclin C, the Ki came out at 670 nM. Moreover, in the assay on MV4-11, growth was halved (GI50) at 1710 nM.

Turning to `O=C1NCCC12CCN(c1c(Cl)cncc1-c1cnn(-c3ccccc3)c1)CC2`, on CDK8/Cyclin C, the Ki amounted to 42 nM. Moreover, the GI50 with MV4-11 came to 840 nM.
